Laboratory results as given in ChEMBL document CHEMBL1154055, “Synthesis and structure-activity relationships of N-(4-amino-2,6-diisopropylphenyl)-N'-(1,4-diarylpiperidine-4-yl)methylureas as anti-hyperlipidemic agents” (Bioorg Med Chem, 2009).
Values after ≈ are worked out from the molar mass of the structure shown. One block for each compound: values may come before it. Active and inactive are the calls of the source. No cut-off for these calls is given here.

Experiments:
[1] = biological target: T1, Sterol O-acyltransferase 1 (Rattus norvegicus, UniProt O70536); assay: Inhibition of ACAT in rat macrophages assessed as incorporation of extracellular [3H]-oleic acid-BSA complex into the intracellular cholesteryl ester after 24 hrs; type: cell-based
T1 sequence (O70536 whole entry): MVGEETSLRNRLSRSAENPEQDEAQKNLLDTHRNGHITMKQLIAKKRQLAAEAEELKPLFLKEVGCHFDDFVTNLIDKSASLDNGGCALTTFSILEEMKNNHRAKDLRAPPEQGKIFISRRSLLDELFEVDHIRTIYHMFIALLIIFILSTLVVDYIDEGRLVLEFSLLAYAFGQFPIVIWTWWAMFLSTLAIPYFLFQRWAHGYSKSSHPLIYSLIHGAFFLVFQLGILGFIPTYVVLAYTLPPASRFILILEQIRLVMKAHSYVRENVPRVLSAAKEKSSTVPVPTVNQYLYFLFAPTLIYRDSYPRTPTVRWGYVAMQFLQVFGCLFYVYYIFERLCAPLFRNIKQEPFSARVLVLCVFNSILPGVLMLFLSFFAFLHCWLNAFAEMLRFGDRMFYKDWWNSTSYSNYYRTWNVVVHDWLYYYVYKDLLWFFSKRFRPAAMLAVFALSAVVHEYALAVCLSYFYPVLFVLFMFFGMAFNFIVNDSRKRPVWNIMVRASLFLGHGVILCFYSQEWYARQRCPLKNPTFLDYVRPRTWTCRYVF
How it was run: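 Cells seeded at 2 × 10⁶ cells/mL/well, incubated 24 h at 37 °C (humidified, 5% CO₂) in medium containing liposomes, ³H-oleic acid–BSA complex and a range of compound concentrations. Protein measured by Lowry method.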

HepG2 [2] = assay: Up-regulation of LDL receptor expression in human HepG2 cells at 100 nM by immunoblot analysis; type: functional, cell-based
How it was run: (§1)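 HepG2 cells exposed to compound, lysed in 125 mM Tris–HCl pH 8.0, 2 mM CaCl₂, 1% Triton X-100 with protease inhibitor cocktail, then centrifuged. LDL receptor detected by immunoblot with mouse monoclonal anti-LDL-R antibody (clone IgG-C7).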

HepG2 [3] = assay: Up-regulation of LDL receptor expression in human HepG2 cells at 10 uM by immunoblot analysis; type: functional, cell-based; how it was run: as §1
[4] = Solubility at pH 7.4; type: physicochemical; details: buffer

SMILES: COc1cccc(C2(CNC(=O)Nc3c(C(C)C)cc(N)cc3C(C)C)CCN(c3ccncc3)CC2)c1
IC50 [1]: > 1 µM

IC50 [1]: 0.479 µM
SMILES: CC(C)c1cc(C(C)C)c(CC(=O)NS(=O)(=O)Oc2c(C(C)C)cccc2C(C)C)c(C(C)C)c1 [AVASIMIBE]
Activity (HepG2 [2]): inactive

SMILES: COc1cccc(C2(CNC(=O)Nc3c(C(C)C)cc(N)cc3C(C)C)CCN(c3ccccc3OCCO)CC2)c1
IC50 [1]: 0.096 µM
Activity (HepG2 [2]): Active

SMILES: COc1cccc(C2(CNC(=O)Nc3c(C(C)C)cc(N)cc3C(C)C)CCN(c3ccccc3O)CC2)c1
Activity (HepG2 [2]): inactive

SMILES: COc1cccc(C2(CNC(=O)Nc3c(C(C)C)cccc3C(C)C)CCN(c3ccccc3)CC2)c1
Activity (HepG2 [3]): inactive

solubility [4]: 0.01 mg/mL (≈ 17.1 µM)
IC50 [1]: 0.031 µM
SMILES: CCCCn1c(=O)c(NC(=O)Nc2c(C(C)C)cc(N)cc2C(C)C)c(-c2cccc(OCCCO)c2)c2cccnc21
Activity (HepG2 [2]): Active

SMILES: COc1cccc(C2(CNC(=O)Nc3c(C(C)C)cc(N)cc3C(C)C)CCN(c3ccccc3OC(C)C)CC2)c1
IC50 [1]: 0.037 µM
Activity (HepG2 [2]): Active

SMILES: COc1cccc(C2(CNC(=O)Nc3c(C(C)C)cc(N)cc3C(C)C)CCN(c3cccnc3)CC2)c1
IC50 [1]: 0.466 µM

SMILES: CCCCOc1ccccc1N1CCC(CNC(=O)Nc2c(C(C)C)cc(N)cc2C(C)C)(c2cccc(OC)c2)CC1
solubility [4]: 0.0003 mg/mL (≈ 0.511 µM)
IC50 [1]: 0.032 µM
Activity (HepG2 [2]): Active

SMILES: COc1ccccc1N1CCC(CNC(=O)Nc2c(C(C)C)cc(N)cc2C(C)C)(c2cccc(OCCCO)c2)CC1
IC50 [1]: 0.062 µM
Activity (HepG2 [2]): Active

SMILES: COc1ccccc1N1CCC(CNC(=O)Nc2c(C(C)C)cc(N)cc2C(C)C)(c2cccc(O)c2)CC1
IC50 [1]: 0.797 µM
Activity (HepG2 [2]): inactive

SMILES: COc1cccc(N2CCC(CNC(=O)Nc3c(C(C)C)cc(N)cc3C(C)C)(c3cccc(OC)c3)CC2)c1
IC50 [1]: 0.048 µM
Activity (HepG2 [2]): inactive

SMILES: COc1cccc(C2(CNC(=O)Nc3c(C(C)C)cc(N)cc3C(C)C)CCN(c3ccccc3OCCCN(C)C)CC2)c1.Cl
solubility [4]: > 0.25 mg/mL
IC50 [1]: 0.239 µM

SMILES: COc1cccc(C2(CNC(=O)Nc3c(C(C)C)cc(N)cc3C(C)C)CCN(c3ccccc3OC)CC2)c1
IC50 [1]: 0.037 µM
Activity (HepG2 [2]): Active

SMILES: COc1cccc(C2(CNC(=O)Nc3c(C(C)C)cc(N)cc3C(C)C)CCN(c3ccccc3)CC2)c1
IC50 [1]: 0.04 µM
Activity (HepG2 [3]): inactive

SMILES: COc1ccc(N2CCC(CNC(=O)Nc3c(C(C)C)cc(N)cc3C(C)C)(c3cccc(OC)c3)CC2)cc1
IC50 [1]: 0.142 µM
Activity (HepG2 [2]): inactive

SMILES: COc1cccc(C2(CNC(=O)Nc3c(C(C)C)cc(N)cc3C(C)C)CCN(c3ccccn3)CC2)c1
IC50 [1]: 0.032 µM

SMILES: COc1cccc(C2(CNC(=O)Nc3c(C(C)C)cc(N)cc3C(C)C)CCN(c3ncccc3OC)CC2)c1
IC50 [1]: 0.006 µM

IC50 [1]: 0.082 µM
SMILES: COc1ccccc1N1CCC(CNC(=O)Nc2c(C(C)C)cc(N)cc2C(C)C)(c2ccccc2)CC1
Activity (HepG2 [2]): inactive

SMILES: COc1cccc(C2(CNC(=O)Nc3c(C(C)C)cc(N)cc3C(C)C)CCN(c3ncccc3OCCCO)CC2)c1
IC50 [1]: 0.004 µM

SMILES: COc1cccc(C2(CNC(=O)Nc3c(C(C)C)cc(N)cc3C(C)C)CCN(c3ccccc3OC(F)(F)F)CC2)c1
IC50 [1]: 0.068 µM
Activity (HepG2 [2]): Active

SMILES: COc1cccc(C2(CNC(=O)Nc3c(C(C)C)cc(N)cc3C(C)C)CCN(c3ccccc3OCCCO)CC2)c1.Cl.Cl
solubility [4]: 0.022 mg/mL
IC50 [1]: 0.018 µM
Activity (HepG2 [2]): Active

SMILES: COc1cccc(C2(CNC(=O)Nc3c(C(C)C)cc(N)cc3C(C)C)CCN(c3ccccc3OCCCN)CC2)c1.Cl
solubility [4]: 0.032 mg/mL
IC50 [1]: 0.195 µM
Activity (HepG2 [2]): Active

SMILES: COc1cccc(C2(CNC(=O)Nc3c(C(C)C)cc(N)cc3C(C)C)CCN(c3ccccc3OCC(F)(F)F)CC2)c1
IC50 [1]: 0.048 µM
Activity (HepG2 [2]): Active
